Drawing on ChEMBL document CHEMBL1148917, “Dibenzyl bromophenols with diverse dimerization patterns from the brown alga Leathesia nana” (J Nat Prod, 2004), this text covers IC50 for 5 compounds.

Holding throughout (assay type): functional, cell-based
The subject of assay [1] is A549. As to the kind of experiment: Cytotoxicity against human A549 cells after 96 hrs by MTT assay. In short, it runs like this: (§1)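 Cells grown in RPMI1640 with 10% FBS, penicillin and streptomycin at 37 °C under humidified 5% CO2; seeded at 1200 cells/well and dosed 24 h later. Five concentrations per compound in DMSO (0.1% final), three parallel wells each. After 96 h exposure, MTT conversion to formazan read at 570 nm; IC50 calculated from the readings.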
In general terms: Tetrazolium assays rely on reduction of a dye to a coloured formazan, in cell work by metabolically active cells.

Assay [2] has as its system BGC-823. The assay is described as follows: Cytotoxicity against human BGC823 cells after 96 hrs by MTT assay. In short, it runs like this:
as §1

Assay [3] concerns MCF7. As to the kind of experiment: Cytotoxicity against human MCF7 cells after 96 hrs by MTT assay. In outline:
as §1

The test system of assay [4] is Bel-7402. As to the kind of experiment: Cytotoxicity against human Bel7402 cells after 96 hrs by MTT assay. In short, it runs like this:
as §1

Assay [5] relates to HCT-8. As to the kind of experiment: Cytotoxicity against human HCT8 cells after 96 hrs by MTT assay. In short, it runs like this:
as §1

For the compound `COCc1cc(O)c(O)c(Br)c1Cc1cc(O)c(O)c(Br)c1Br`, the IC50 in assay [1] is 5.4 µM; in assay [2], 18 µM; in assay [3], 4.6 µM; in assay [4] it was 0.0074 uM/ml; in assay [5] it was 5.9 µM.
As for `Oc1cc(Cc2cc(O)c(O)c(Br)c2Br)c(Br)c(Br)c1O`, the IC50 in assay [1] is 1.8 µM; in assay [2], 3.8 µM; in assay [3], 2.7 µM; in assay [4], more than 0.0182 uM/ml; in assay [5], 2.2 µM.
For `COCc1c(Br)c(Br)c(O)c(O)c1Cc1cc(O)c(O)c(Br)c1Br`, in that order: 2.5 µM, 8.8 µM, 2.7 µM, 0.0048 uM/ml and more than 16.8 µM.
In the case of `CCOCc1cc(O)c(O)c(Br)c1Cc1cc(O)c(O)c(Br)c1Br`, the IC50 in assay [1] was more than 19 µM; in assay [2] it was 4.6 µM; in assay [3], 3.4 µM; in assay [4] it was 0.0055 uM/ml; in assay [5] it was 2.8 µM.
With `Oc1cc(COCc2cc(O)c(O)c(Br)c2Br)c(Br)c(Br)c1O`, the IC50 in assay [1] was more than 19.5 µM; in assay [2], 8.6 µM; in assay [3] it was 21.4 µM; in assay [4], more than 0.0019 uM/ml; in assay [5] it was 20.7 µM.
